Numbered stars: 1 amine (or outer) side, 2 acyl side, 3 side chain; on linkers, the order of the positions; unused ones are H or OH. Square brackets hold non-standard residues; d marks the D form. Peptide text beside a SMILES is read from it. * marks the point of attachment. X1 = O=C(O)c1cc(NC(=S)*)ccc1-c1c2ccc(=O)cc-2oc2cc(O)ccc12; X2 = CN(CCC(=O)*)c1ccc(/N=N/c2ccc([N+](=O)[O-])cc2)cc1; Achc(trans-4) = O=C([C@H]1CC[C@H](N[*:1])CC1)[*:2]; X3 = CN(C)c1ccc(/N=N/c2ccc(CCC(=O)*)cc2)cc1

The target of assay [1] is T1, NAD-dependent protein deacetylase sirtuin-2 (Homo sapiens) (UniProt Q8IXJ6).
T1 sequence (whole entry): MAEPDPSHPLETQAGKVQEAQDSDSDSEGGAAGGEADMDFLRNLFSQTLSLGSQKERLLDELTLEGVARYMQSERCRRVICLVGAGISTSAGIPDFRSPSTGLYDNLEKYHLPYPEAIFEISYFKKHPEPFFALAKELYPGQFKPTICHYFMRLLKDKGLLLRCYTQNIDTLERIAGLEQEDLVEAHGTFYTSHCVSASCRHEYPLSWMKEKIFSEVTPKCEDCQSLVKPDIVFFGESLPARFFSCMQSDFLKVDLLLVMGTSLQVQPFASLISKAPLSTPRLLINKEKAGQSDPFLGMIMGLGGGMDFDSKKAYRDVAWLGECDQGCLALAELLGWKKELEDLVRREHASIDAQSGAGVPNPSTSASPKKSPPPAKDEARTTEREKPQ
Briefly: Binding affinity to SIRT2 (unknown origin) assessed as increase in fluorescence intensity at 2.5 uM measured at 5 mins interval for 1 hr in presence of NAD+ by fluorometric method relative to control. In short, it runs like this:
(§1)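 Each FITC/quencher FRET peptide probe was incubated with recombinant SIRT1–7 in 96-well half-area plates at 37 °C for 1 h. The fluorescence increase is reported as a fold change, SIRT(+) signal over SIRT(−) signal, after 1 h.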

The target of assay [2] is NAD-dependent protein deacylase sirtuin-6 (Homo sapiens) (UniProt Q8N6T7). Put plainly: Binding affinity to SIRT6 (unknown origin) assessed as increase in fluorescence intensity at 2.5 uM measured at 5 mins interval for 1 hr in presence of NAD+ by fluorometric method relative to control. The essentials: as §1
Sequence of NAD-dependent protein deacylase sirtuin-6 (Homo sapiens) (Q8N6T7 whole entry): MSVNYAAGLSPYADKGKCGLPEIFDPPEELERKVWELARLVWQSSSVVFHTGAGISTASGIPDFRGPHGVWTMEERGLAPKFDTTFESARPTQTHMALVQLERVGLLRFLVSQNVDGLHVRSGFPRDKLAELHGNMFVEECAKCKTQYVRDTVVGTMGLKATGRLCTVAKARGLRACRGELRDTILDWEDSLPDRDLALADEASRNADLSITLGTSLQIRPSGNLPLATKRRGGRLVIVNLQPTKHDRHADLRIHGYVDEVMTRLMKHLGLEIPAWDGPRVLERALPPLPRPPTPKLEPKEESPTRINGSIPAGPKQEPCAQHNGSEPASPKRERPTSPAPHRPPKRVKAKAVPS
The target in assay [3] is T2, NAD-dependent protein deacetylase sirtuin-7 (Homo sapiens) (UniProt Q9NRC8).
T2 sequence (whole entry): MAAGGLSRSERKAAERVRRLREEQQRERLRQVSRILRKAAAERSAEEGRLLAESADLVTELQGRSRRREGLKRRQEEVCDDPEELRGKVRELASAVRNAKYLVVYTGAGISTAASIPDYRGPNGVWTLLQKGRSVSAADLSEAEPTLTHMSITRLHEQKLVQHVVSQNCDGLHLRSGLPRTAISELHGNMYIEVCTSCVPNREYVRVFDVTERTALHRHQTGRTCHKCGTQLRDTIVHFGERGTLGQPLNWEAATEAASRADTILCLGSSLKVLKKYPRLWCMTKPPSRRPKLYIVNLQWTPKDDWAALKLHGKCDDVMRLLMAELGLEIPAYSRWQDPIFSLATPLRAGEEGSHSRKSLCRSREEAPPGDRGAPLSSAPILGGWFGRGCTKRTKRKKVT
Briefly: Binding affinity to SIRT7 (unknown origin) assessed as increase in fluorescence intensity at 2.5 uM measured at 5 mins interval for 1 hr in presence of NAD+ by fluorometric method relative to control. In short, it runs like this:
as §1

Assay [4] has as its target T3, NAD-dependent protein deacetylase sirtuin-1 (Homo sapiens) (UniProt Q96EB6).
T3 sequence (whole entry): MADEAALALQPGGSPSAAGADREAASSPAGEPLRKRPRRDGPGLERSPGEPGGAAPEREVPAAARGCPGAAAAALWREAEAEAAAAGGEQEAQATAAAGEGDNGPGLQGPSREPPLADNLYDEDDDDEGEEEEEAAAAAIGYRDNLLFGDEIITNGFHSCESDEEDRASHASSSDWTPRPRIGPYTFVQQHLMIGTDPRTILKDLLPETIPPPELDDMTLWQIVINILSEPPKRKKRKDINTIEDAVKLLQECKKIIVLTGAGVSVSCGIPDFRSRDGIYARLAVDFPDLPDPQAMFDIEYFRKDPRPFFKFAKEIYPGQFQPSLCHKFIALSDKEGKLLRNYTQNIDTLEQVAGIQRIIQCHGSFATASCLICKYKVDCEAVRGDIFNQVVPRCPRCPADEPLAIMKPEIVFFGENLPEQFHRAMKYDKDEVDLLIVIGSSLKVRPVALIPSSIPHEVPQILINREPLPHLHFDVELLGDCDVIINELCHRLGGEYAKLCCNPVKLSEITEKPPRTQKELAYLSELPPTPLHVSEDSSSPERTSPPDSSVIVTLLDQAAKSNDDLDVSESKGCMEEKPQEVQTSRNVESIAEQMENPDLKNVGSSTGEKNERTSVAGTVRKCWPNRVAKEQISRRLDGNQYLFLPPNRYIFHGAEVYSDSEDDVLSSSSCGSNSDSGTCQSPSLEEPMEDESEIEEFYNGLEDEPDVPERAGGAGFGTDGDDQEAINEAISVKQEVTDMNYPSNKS
Put plainly: Binding affinity to SIRT1 (unknown origin) assessed as increase in fluorescence intensity at 2.5 uM measured at 5 mins interval for 1 hr in presence of NAD+ by fluorometric method relative to control. In short, it runs like this:
as §1

The target of assay [5] is T4, NAD-dependent protein lipoamidase sirtuin-4, mitochondrial (Homo sapiens) (UniProt Q9Y6E7).
T4 sequence (whole entry): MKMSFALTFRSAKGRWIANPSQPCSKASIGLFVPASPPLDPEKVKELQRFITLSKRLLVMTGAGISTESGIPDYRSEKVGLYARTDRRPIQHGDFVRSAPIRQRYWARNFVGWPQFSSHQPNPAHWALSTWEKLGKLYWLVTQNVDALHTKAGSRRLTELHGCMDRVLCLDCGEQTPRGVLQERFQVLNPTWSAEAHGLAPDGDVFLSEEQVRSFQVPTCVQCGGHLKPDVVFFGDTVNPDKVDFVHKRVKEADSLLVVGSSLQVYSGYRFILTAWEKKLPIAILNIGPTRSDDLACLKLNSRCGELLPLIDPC
Put plainly: Binding affinity to SIRT4 (unknown origin) assessed as increase in fluorescence intensity at 2.5 uM measured at 5 mins interval for 1 hr in presence of NAD+ by fluorometric method relative to control. The essentials:
as §1

Assay [6] addresses NAD-dependent protein deacylase sirtuin-5, mitochondrial (Homo sapiens) (UniProt Q9NXA8). Put plainly: Binding affinity to SIRT5 (unknown origin) assessed as increase in fluorescence intensity at 2.5 uM measured at 5 mins interval for 1 hr in presence of NAD+ by fluorometric method relative to control. The essentials: as §1
Assay [7] has as its target T5, NAD-dependent protein deacetylase sirtuin-3, mitochondrial (Homo sapiens) (UniProt Q9NTG7).
T5 sequence (whole entry): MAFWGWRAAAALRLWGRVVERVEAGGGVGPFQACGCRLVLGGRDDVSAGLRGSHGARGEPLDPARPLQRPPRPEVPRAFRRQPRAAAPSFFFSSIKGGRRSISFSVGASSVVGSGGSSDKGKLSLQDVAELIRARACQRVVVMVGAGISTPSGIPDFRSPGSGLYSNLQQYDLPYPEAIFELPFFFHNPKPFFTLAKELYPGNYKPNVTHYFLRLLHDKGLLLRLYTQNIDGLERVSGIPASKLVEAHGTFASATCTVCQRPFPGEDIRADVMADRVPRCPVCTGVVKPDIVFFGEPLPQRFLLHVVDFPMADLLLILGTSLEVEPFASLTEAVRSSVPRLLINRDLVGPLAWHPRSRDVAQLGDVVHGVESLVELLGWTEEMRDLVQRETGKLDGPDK
Briefly: Binding affinity to SIRT3 (unknown origin) assessed as increase in fluorescence intensity at 2.5 uM measured at 5 mins interval for 1 hr in presence of NAD+ by fluorometric method relative to control. The essentials:
as §1

Sequence of NAD-dependent protein deacylase sirtuin-5, mitochondrial (Homo sapiens) (Q9NXA8 37-310 limits assumed): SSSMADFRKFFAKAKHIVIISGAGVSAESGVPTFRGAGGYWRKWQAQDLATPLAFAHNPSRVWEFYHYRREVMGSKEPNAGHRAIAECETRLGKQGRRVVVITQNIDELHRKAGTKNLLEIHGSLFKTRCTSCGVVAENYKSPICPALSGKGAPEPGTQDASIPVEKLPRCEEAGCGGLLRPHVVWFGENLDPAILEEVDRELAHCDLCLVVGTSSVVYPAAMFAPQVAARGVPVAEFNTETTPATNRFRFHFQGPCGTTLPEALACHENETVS

Take `CC(=O)N[C@@H](CCC(N)=O)C(=O)N[C@H](C(=O)N[C@@H](C)C(=O)N[C@@H](CCCNC(=N)N)C(=O)N[C@@H](CCCCNC(=O)CCc1ccc(/N=N/c2ccc(N(C)C)cc2)cc1)C(=O)N[C@@H](CO)C(=O)N[C@H](C(=O)NCC(=O)NCC(=O)NCCCNC(=S)Nc1ccc(-c2c3ccc(=O)cc-3oc3cc(O)ccc23)c(C(=O)O)c1)[C@@H](C)O)[C@@H](C)O`: the fold change (FC) in assay [1] turned out to be 5.89; in assay [2] it was 3.6; in assay [3], 1.04; in assay [4], 13.8; in assay [5], 1.03; in assay [6] it was 1.08.
With `CC[C@H](C)[C@H](NC(=O)[C@H](CCCNC(=N)N)NC(=O)[C@H](Cc1ccc(O)cc1)NC(=O)[C@H](CC(=O)O)NC(=O)[C@H]1CC[C@H](NC(=S)Nc2ccc(-c3c4ccc(=O)cc-4oc4cc(O)ccc34)c(C(=O)O)c2)CC1)C(=O)N[C@@H](CCCCNC(=O)CCN(C)c1ccc(/N=N/c2ccc([N+](=O)[O-])cc2)cc1)C(=O)N[C@@H](CCCNC(=N)N)C(=O)N[C@@H](Cc1ccc(O)cc1)C(=O)N[C@@H](Cc1c[nH]cn1)C(=O)N[C@H](C(N)=O)[C@@H](C)O` (X1-[Achc(trans-4)]DYRIK(X2)RYHT-NH2), the fold change (FC) was determined as 6.97 in assay [1]; 26.7 in assay [7]; 1.19 in assay [2]; 1.05 in assay [3]; 5.85 in assay [4]; 1.25 in assay [5]. The fold change (FC) in assay [6] was 1.15.
For the molecule `CC[C@H](C)[C@H](NC(=O)[C@H](CCCNC(=N)N)NC(=O)[C@H](Cc1ccccc1)NC(=O)[C@H](CC(N)=O)NC(=O)[C@H]1CC[C@H](NC(=S)Nc2ccc(-c3c4ccc(=O)cc-4oc4cc(O)ccc34)c(C(=O)O)c2)CC1)C(=O)N[C@@H](CCCCNC(=O)CCc1ccc(/N=N/c2ccc(N(C)C)cc2)cc1)C(=O)N[C@@H](CCCNC(=N)N)C(=O)N[C@@H](Cc1ccc(O)cc1)C(=O)N[C@@H](CO)C(=O)N[C@@H](CC(N)=O)C(N)=O` (X1-[Achc(trans-4)]NFRIK(X3)RYSN-NH2), the fold change (FC) in assay [1] was determined as 1.85; in assay [7], 1.92; in assay [2], 1.07; in assay [3], 1.04; in assay [4] it was 4.79; in assay [5] it was 1.14. In assay [6], the fold change (FC) came to 1.11.
On to `CC[C@H](C)[C@H](NC(=O)[C@H](CCCNC(=N)N)NC(=O)[C@H](Cc1ccc(O)cc1)NC(=O)[C@H](CC(=O)O)NC(=O)[C@H]1CC[C@H](NC(=S)Nc2ccc(-c3c4ccc(=O)cc-4oc4cc(O)ccc34)c(C(=O)O)c2)CC1)C(=O)N[C@@H](CCCCNC(=O)CCc1ccc(/N=N/c2ccc(N(C)C)cc2)cc1)C(=O)N[C@@H](CCCNC(=N)N)C(=O)N[C@@H](Cc1ccc(O)cc1)C(=O)N[C@@H](Cc1c[nH]cn1)C(=O)N[C@H](C(N)=O)[C@@H](C)O` (X1-[Achc(trans-4)]DYRIK(X3)RYHT-NH2), for which the fold change (FC) in assay [1] amounted to 1.92; in assay [7], 1.96; in assay [2] it was 1.05; in assay [3] it was 1.01; in assay [4], 4.76; in assay [5], 1.11. For the same molecule, the fold change (FC) in assay [6] amounted to 1.09.
For the molecule `C[C@H](NC(=O)[C@@H](NC(=O)[C@H](CCC(N)=O)NC(=O)[C@H]1CC[C@H](NC(=S)Nc2ccc(-c3c4ccc(=O)cc-4oc4cc(O)ccc34)c(C(=O)O)c2)CC1)[C@@H](C)O)C(=O)N[C@@H](CCCNC(=N)N)C(=O)N[C@@H](CCCCNC(=O)CCN(C)c1ccc(/N=N/c2ccc([N+](=O)[O-])cc2)cc1)C(=O)N[C@@H](CO)C(=O)N[C@H](C(=O)NCC(=O)NCC(=O)O)[C@@H](C)O`, the fold change (FC) in assay [1] worked out at 4.06; in assay [2], 9.38; in assay [3] it was 1.04; in assay [4], 6.06; in assay [5], 1.2; in assay [6], 1.07.
On to `C[C@H](NC(=O)CNC(=O)CNC(=O)[C@H](CCCCN)NC(=O)[C@H]1CC[C@H](NC(=S)Nc2ccc(-c3c4ccc(=O)cc-4oc4cc(O)ccc34)c(C(=O)O)c2)CC1)C(=O)N[C@@H](CCCCNC(=O)CCN(C)c1ccc(/N=N/c2ccc([N+](=O)[O-])cc2)cc1)C(=O)N[C@@H](CCCNC(=N)N)C(=O)N[C@@H](Cc1c[nH]cn1)C(=O)N[C@@H](CCCNC(=N)N)C(=O)N[C@@H](CCCCN)C(N)=O`, for which the fold change (FC) in assay [1] was 10.3; in assay [2] it was 2.55; in assay [3] it was 1.09; in assay [4], 14.7; in assay [5], 1.04; in assay [6], 1.07.
In the case of `C[C@H](NC(=O)CNC(=O)CNC(=O)[C@H](CCCCN)NC(=O)[C@H]1CC[C@H](NC(=S)Nc2ccc(-c3c4ccc(=O)cc-4oc4cc(O)ccc34)c(C(=O)O)c2)CC1)C(=O)N[C@@H](CCCCNC(=O)CCc1ccc(/N=N/c2ccc(N(C)C)cc2)cc1)C(=O)N[C@@H](CCCNC(=N)N)C(=O)N[C@@H](Cc1c[nH]cn1)C(=O)N[C@@H](CCCNC(=N)N)C(=O)N[C@@H](CCCCN)C(N)=O`, the fold change (FC) came to 5.45 in assay [1]; 1.33 in assay [2]; 1.03 in assay [3]; 12 in assay [4]; 0.93 in assay [5]; 1.07 in assay [6].

The values above are taken from ChEMBL document CHEMBL4706730, “A Set of Highly Sensitive Sirtuin Fluorescence Probes for Screening Small-Molecular Sirtuin Defatty-Acylase Inhibitors” (ACS Med Chem Lett, 2021).
